Compounds with a hit are over-represented: about 3.7% of the library has one in this group of screens.
KCNQ1 inh – human KCNQ1 channel inhibition; P51787; CHO-K1 KCNQ1, FluxOR thallium flux fluorescence; active compounds read high; B-score at 10 µM; 1.3% of 310,000 active; AID 2642;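 active = compounds whose thallium flux B-score, printed positive for inhibition, exceeds three library SD while starting fluorescence stays within three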;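 note: channel opened by potassium depolarization with thallium stimulus after 20 min compound exposure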
KCNK9 block – blocks the human KCNK9 two-pore domain potassium channel; Q9NPC2; HEK293 KCNK9, FluxOR thallium flux fluorescence; active compounds read low; B-score at 10 µM; 1.2% of 310,000 active; AID 488922;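 active = ratio B-score over 3 SD below the library mean, with starting fluorescence within 5 SD of its mean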;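 note: negative B-score means less thallium flux so channel inhibition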
KCNQ1 pot – potentiators or activators of human KCNQ1 potassium channel. P51787. B-score at 10 µM. CHO-K1 KCNQ1, thallium flux FluxOR fluorescence; active compounds read high. AID 2648. 0.35% of 310,000 active;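 active = fluorescence ratio B-score, a plate-corrected score, at least three library SD, with initial intensity B-score within 5 SD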
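assay system = KCNQ1-transfected CHO-K1 cells | medium = assay buffer with matched DMSO | probe or stimulus = depolarizing K+/Tl+ stimulus, K2SO4 and Tl2SO4 each 12.5 mM in 5x stock | dosing = single dose | incubation = dye 90 min, compound 20 min, room temperature | detection = kinetic FluxOR fluorescence, 10 s baseline plus 110 s post-stimulus | evaluation = ratio B score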
KCNK3 block – human KCNK3 channel inhibition, primary screen | B-score at 10 µM | O14649 | 0.84% of 340,000 active | AID 602410 | CHO-KCNK3 thallium flux, FluxOR fluorescence; active compounds read low;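 active = B-score under library mean minus 4 SD, starting fluorescence ratio at most library mean plus 5 SD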;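 note: more negative B-score means stronger inhibition of thallium flux through KCNK3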
Kir21 inh – Kir2.1 (mouse) channel inhibition. P35561. HEK293-Kir2.1, FluxOR thallium flux fluorescence; active compounds read low. B-score at 10 µM. 0.85% of 310,000 active;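 active = fluorescence ratio B-score at or below minus 3 SD of library scores, with starting-brightness B-score within 2 SD, cut at about -4.2 in these data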;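 note: channel flux triggered by added potassium and thallium sulfate stimulus; B-score of peak minus minimum fluorescence over baseline after thallium stimulus; more negative B-score means stronger Kir2.1 block with less thallium influx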
hERG protect – compounds protecting human hERG from proarrhythmic drug block. Q12809. CHO-hERG, FluxOR thallium flux, dofetilide IC70 present. activation (rescue from dofetilide block), less the hit threshold, % at 10 µM. 0.51% of 310,000 active. AID 1511;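 active = activation above the mean of controls blocked by dofetilide plus 5 SD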;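 note: thallium influx through hERG after potassium depolarization seen as dye fluorescence rise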
Target sequence (Q12809 whole entry, looked up): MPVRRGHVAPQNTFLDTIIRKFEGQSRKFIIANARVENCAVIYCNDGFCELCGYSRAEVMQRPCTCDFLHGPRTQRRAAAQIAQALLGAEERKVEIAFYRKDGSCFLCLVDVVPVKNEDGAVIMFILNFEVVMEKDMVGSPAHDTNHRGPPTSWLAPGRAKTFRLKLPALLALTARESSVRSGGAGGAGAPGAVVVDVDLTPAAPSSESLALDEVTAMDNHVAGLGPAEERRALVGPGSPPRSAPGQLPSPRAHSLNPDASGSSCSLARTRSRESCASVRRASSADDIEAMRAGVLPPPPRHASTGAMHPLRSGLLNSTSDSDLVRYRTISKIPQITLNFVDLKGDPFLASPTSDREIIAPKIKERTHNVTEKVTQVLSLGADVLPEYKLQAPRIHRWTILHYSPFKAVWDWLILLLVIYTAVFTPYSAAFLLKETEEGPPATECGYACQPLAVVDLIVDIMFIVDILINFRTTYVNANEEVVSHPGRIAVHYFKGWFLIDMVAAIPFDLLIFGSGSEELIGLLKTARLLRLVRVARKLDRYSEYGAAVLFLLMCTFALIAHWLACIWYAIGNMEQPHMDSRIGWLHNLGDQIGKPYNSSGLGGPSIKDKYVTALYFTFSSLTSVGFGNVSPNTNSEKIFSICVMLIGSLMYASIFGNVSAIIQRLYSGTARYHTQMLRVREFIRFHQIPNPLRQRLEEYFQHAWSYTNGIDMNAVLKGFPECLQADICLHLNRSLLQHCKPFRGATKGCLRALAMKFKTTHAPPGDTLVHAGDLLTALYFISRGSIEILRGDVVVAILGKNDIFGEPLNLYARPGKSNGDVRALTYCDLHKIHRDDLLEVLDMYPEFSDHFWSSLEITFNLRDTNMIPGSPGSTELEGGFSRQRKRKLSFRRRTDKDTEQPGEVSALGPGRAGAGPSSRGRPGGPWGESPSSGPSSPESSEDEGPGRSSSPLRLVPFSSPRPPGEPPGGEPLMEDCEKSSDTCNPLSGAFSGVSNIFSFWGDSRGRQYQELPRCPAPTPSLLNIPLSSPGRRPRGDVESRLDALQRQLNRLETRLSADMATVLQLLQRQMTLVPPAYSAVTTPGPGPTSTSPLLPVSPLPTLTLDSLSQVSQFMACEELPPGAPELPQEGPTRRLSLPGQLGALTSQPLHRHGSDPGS
KCNK9 block conf – human KCNK9 inhibitor confirmation; shares compounds with KCNK9 block; HEK293 KCNK9 cells, FluxOR thallium flux fluorescence; inhibition, % at 10 µM; 43% of 4,900 active;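 active = thallium signal inhibited by more than 5 SD of the compound-free buffer control wells, on both duplicate plates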;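 note: 0% = assay buffer control wells without compound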
Kir2-1 spec – mouse Kir2.1 off-target activity of KCNK9 modulators. shares compounds with KCNK9 block. Kir2.1 cells, FluxOR thallium flux fluorescence. inhibition, % at 10 µM. 4% of 4,900 active. AID 492993;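 active = thallium signal drop more than 5 SD beyond the mean of the no-compound control wells, seen in both duplicate plates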;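 note: signal is fluorescence rise after thallium addition divided by baseline fluorescence; plate controls were assay buffer only for no effect and full block by chlorpromazine control for full effect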
HEK293 Tl ctr – non-induced cell nonspecific activity of KCNK9 modulators; inhibition, % at 10 µM; 40% of 4,900 active; shares compounds with KCNK9 block; non-induced KCNK9-HEK293, FluxOR thallium flux;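 active = thallium signal drop beyond 5 SD of the untreated control mean, on both duplicate plates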;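 note: plate controls were buffer only IC0 wells for no effect and SID17386958 at its maximal inhibitory level for full effect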
* = called active by the depositor; i = inactive; . = no result shown.

SMILES	KCNQ1 inh	KCNK9 block	KCNQ1 pot	KCNK3 block	Kir21 inh	hERG protect	KCNK9 block conf	Kir2-1 spec	HEK293 Tl ctr
CC(OC(=O)CCC(=O)c1ccc(Cl)s1)C(=O)NC1(C#N)CCCCC1 (stereo not given)	.	.	.	i	.	.	.	.	.
O=[N+]([O-])c1cccc(OCCN2CCC(Cc3ccccc3)CC2)c1	7*	i	i	i	-1.2	-16	i	i	i
Cc1cccc(CSc2nc(N)c(C#N)c(-c3cccs3)c2C#N)c1	i	-8.5*	i	i	2.9	-7	48%*	i	46%*
COc1ccccc1/C=C/CN1CCN(c2ccccc2)CC1	i	i	i	i	0.64	-6	i	i	i
O=C(NCc1ccco1)c1cc(NS(=O)(=O)c2cccc([N+](=O)[O-])c2)ccc1O	i	i	i	i	0.44	-11	i	i	i
O=C(c1cc([N+](=O)[O-])ccc1Cl)N1c2ccccc2Sc2ccccc21	i	-12*	i	i	-0.73	-12	61%*	i	45%*
CCc1ccc(CN(Cc2cccnc2)C(=O)/C=C/c2ccc(OC)cc2)cc1	i	i	i	i	1.7	-14	i	i	i
Cc1c(/C=N/n2cnnc2)c2ccccc2n1CCOc1ccc(Cl)cc1	i	-8.2*	i	i	0.23	-12	i	i	i
COc1ccc(NC(=O)CSc2nnc(NC(=O)c3ccccc3C(=O)O)s2)cc1	i	i	i	i	-1	-11	.	.	.
CCOC(=O)c1cnn(-c2nc(CC)nc3sc4c(c23)CCC4)c1N	i	-10*	i	i	-0.55	-6	36%*	i	i
CCCCOc1ccc(/C=N/NC(=O)c2csc(C)c2C)cc1	i	i	i	i	0.83	-3	i	i	i
CCN(CC)S(=O)(=O)c1cc(OC)ccc1N=Nc1ccc(O)c2ncccc12	i	i	i	i	-0.23	17*	i	i	i
Cc1ccc(C)c2[nH]c(=O)c(CN(Cc3ccco3)C(=O)Nc3ccccc3)cc12	i	-13*	i	i	1.8	-16	62%*	i	i
O=C1CCc2cc(NS(=O)(=O)c3cc(F)ccc3F)cc3c2N1CC3	i	i	i	i	-0.02	-7	.	.	.
Clc1ccc(-c2ccc(CN3CCCCC3)o2)cc1	i	i	i	i	0.08	-8	.	.	.
Cc1cccc(N2CCN(C(=O)C3(S(=O)(=O)c4ccc(Cl)cc4)CC3)CC2)c1C	i	i	i	i	0.35	-11	.	.	.
COc1ccc(CCNc2nc(C)nc3c2nnn3Cc2ccccc2)cc1	i	i	i	i	-0.11	-2	i	i	i
CCC[C@@H](CN[C@@H](CNC)C(C)C)NCCCCc1ccccc1	i	i	i	i	-2.2	-6	.	.	.
CCN(CC)S(=O)(=O)c1ccc(O)c(C(=O)OCC(=O)Nc2cc(C)c(C)cc2[N+](=O)[O-])c1	i	-11*	i	i	-0.59	-10	32%*	i	26%*
COc1ccc(OC)c(C=Nc2ccccc2-c2nc3ccccc3[nH]2)c1	i	-8.4*	i	i	-0.34	-14	39%*	i	28%*
CCOC(=O)CN1C(=O)N[C@@H](c2ccccc2)C(C(=O)OC)=C1C	.	.	.	i	.	.	.	.	.
Cc1ccccc1-c1nnc(-c2cccs2)o1	i	i	i	i	2.4	-10	.	.	.
COc1ccc(NC(=O)CNc2cccc(S(=O)(=O)N3CCCCCC3)c2)c([N+](=O)[O-])c1	.	.	.	i	.	.	.	.	.
